Test results: ChEMBL document CHEMBL2331097, “Synthesis of 5,7-disubstituted-4-methyl-7H-pyrrolo[2,3-d]pyrimidin-2-amines as microtubule inhibitors” (Bioorg Med Chem, 2013)
The source made the active and inactive calls. No cut-off for these calls is given here.

Columns and labels:
[1] = Cytotoxicity against mouse JC cells assessed as inhibition of cell survival after 48 hrs by SRB assay; format: functional, cell-based
How it was run: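 JC (CRL-2116) cells kept in RPMI-1640 with L-glutamine, 10% FBS and 50 μg/ml gentamicin at 37 °C, 5% CO₂. Cells were seeded at about 20% confluency and left 24 h to attach, then exposed to a range of concentrations for 48 h. Cells were PBS-washed, fixed in 10% trichloroacetic acid and stained with 0.4% SRB in 1% acetic acid. Dye was dissolved in 10 mM Tris and absorbance read at 570 nm.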

JC = assay: Modulatory activity at P-gp in mouse JC cells assessed as lowest drug concentration required to increase intracellular [3H]taxol accumulation pretreated for 30 mins prior to [3H]taxol addition measured after 60 mins by liquid scintillation counting analysis; format: cell-based
How it was run: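 JC cells were seeded at about 25% confluency and grown 3–4 days to near confluency. Medium was switched to serum-free, and compounds were preincubated for 30 min at 37 °C. About 0.1 µCi [³H]Taxol (75 Ci/mmol) per well followed, for 60 min at 37 °C. Cells were washed twice with ice-cold PBS and lysed in 1% SDS. Intracellular label was counted by liquid scintillation, and the lowest concentration giving maximal accumulation was recorded.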

RXF 393 = assay: Growth inhibition of human RXF393 cells after 48 hrs by SRB assay; format: functional; settings: RXF 393, 48 h
HCT-116 = assay: Growth inhibition of human HCT116 cells after 48 hrs by SRB assay; format: functional; settings: HCT-116, 48 h
HL-60 = assay: Growth inhibition of human HL60 cells after 48 hrs by SRB assay; format: functional; settings: HL-60, 48 h
SR = assay: Growth inhibition of human SR cells after 48 hrs by SRB assay; format: functional
NCI-H522 = assay: Growth inhibition of human NCI-H522 cells after 48 hrs by SRB assay; format: functional; settings: NCI-H522, 48 h
NCI-H322M = assay: Growth inhibition of human NCI-H322M cells after 48 hrs by SRB assay; format: functional
OVCAR-5 = assay: Growth inhibition of human OVCAR5 cells after 48 hrs by SRB assay; format: functional; settings: OVCAR-5, 48 h
MDA-MB-468 = assay: Growth inhibition of human MDA-MB-468 cells after 48 hrs by SRB assay; format: functional; settings: MDA-MB-468, 48 h
IGROV-1 = assay: Growth inhibition of human IGROV1 cells after 48 hrs by SRB assay; format: functional; settings: IGROV-1, 48 h
HOP-62 = assay: Growth inhibition of human HOP62 cells after 48 hrs by SRB assay; format: functional; settings: HOP-62, 48 h
[2] = Growth inhibition of human EKVX cells after 48 hrs by SRB assay; format: functional
OVCAR-3 = assay: Growth inhibition of human OVCAR3 cells after 48 hrs by SRB assay; format: functional; settings: OVCAR-3, 48 h
SK-OV-3 = assay: Growth inhibition of human SKOV3 cells after 48 hrs by SRB assay; format: functional; settings: SK-OV-3, 48 h
DU-145 = assay: Growth inhibition of human DU145 cells after 48 hrs by SRB assay; format: functional; settings: DU-145, 48 h
A498 = assay: Growth inhibition of human A498 cells after 48 hrs by SRB assay; format: functional; settings: A498, 48 h
SK-MEL-2 = assay: Growth inhibition of human SK-MEL-2 cells after 48 hrs by SRB assay; format: functional; settings: SK-MEL-2, 48 h
A549 = assay: Growth inhibition of human A549/ATCC cells after 48 hrs by SRB assay; format: functional; settings: A549, 48 h
[3] = Growth inhibition of human HCC2998 cells after 48 hrs by SRB assay; format: functional; settings: HCC 2998, 48 h
OVCAR-4 = assay: Growth inhibition of human OVCAR4 cells after 48 hrs by SRB assay; format: functional; settings: OVCAR-4, 48 h
M14 = assay: Growth inhibition of human M14 cells after 48 hrs by SRB assay; format: functional; settings: M14, 48 h
HT-29 = assay: Growth inhibition of human HT-29 cells after 48 hrs by SRB assay; format: functional; settings: HT-29, 48 h
SNB-19 = assay: Growth inhibition of human SNB19 cells after 48 hrs by SRB assay; format: functional; settings: SNB-19, 48 h
ACHN = assay: Growth inhibition of human ACHN cells after 48 hrs by SRB assay; format: functional
SF-268 = assay: Growth inhibition of human SF268 cells after 48 hrs by SRB assay; format: functional; settings: SF-268, 48 h
HOP-92 = assay: Growth inhibition of human HOP92 cells after 48 hrs by SRB assay; format: functional; settings: HOP-92, 48 h
COLO 205 = assay: Growth inhibition of human COLO205 cells after 48 hrs by SRB assay; format: functional; settings: COLO 205, 48 h
CAKI-1 = assay: Growth inhibition of human CAKI-1 cells after 48 hrs by SRB assay; format: functional; settings: CAKI-1, 48 h
UACC-62 = assay: Growth inhibition of human UACC62 cells after 48 hrs by SRB assay; format: functional; settings: UACC-62, 48 h
NCI-H460 = assay: Growth inhibition of human NCI-H460 cells after 48 hrs by SRB assay; format: functional; settings: NCI-H460, 48 h
MCF7 = assay: Growth inhibition of human MCF7 cells after 48 hrs by SRB assay; format: functional; settings: MCF7, 48 h
[4] = Ratio of compound IC50 to paclitaxel IC50 for mouse JC cells after 48 hrs by SRB assay; format: functional
UACC-257 = assay: Growth inhibition of human UACC257 cells after 48 hrs by SRB assay; format: functional; settings: UACC-257, 48 h
RPMI-8226 = assay: Growth inhibition of human RPMI8226 cells after 48 hrs by SRB assay; format: functional; settings: RPMI-8226, 48 h
Malme-3M = assay: Growth inhibition of human MALME-3M cells after 48 hrs by SRB assay; format: functional
K562 = assay: Growth inhibition of human K562 cells after 48 hrs by SRB assay; format: functional; settings: K562, 48 h
MDA-MB-435 = assay: Growth inhibition of human MDA-MB-435 cells after 48 hrs by SRB assay; format: functional; settings: MDA-MB-435, 48 h
PC-3 = assay: Growth inhibition of human PC3 cells after 48 hrs by SRB assay; format: functional; settings: PC-3, 48 h
LOX IMVI = assay: Growth inhibition of human LOXIMVI cells after 48 hrs by SRB assay; format: functional
[5] = Growth inhibition of human Hs 578T cells after 48 hrs by SRB assay; format: functional
TK-10 = assay: Growth inhibition of human TK10 cells after 48 hrs by SRB assay; format: functional; settings: TK-10, 48 h
SK-MEL-5 = assay: Growth inhibition of human SK-MEL-5 cells after 48 hrs by SRB assay; format: functional; settings: SK-MEL-5, 48 h
CCRF-CEM = assay: Growth inhibition of human CCRF-CEM cells after 48 hrs by SRB assay; format: functional
HCT-15 = assay: Growth inhibition of human HCT15 cells after 48 hrs by SRB assay; format: functional; settings: HCT-15, 48 h
SK-MEL-28 = assay: Growth inhibition of human SK-MEL-28 cells after 48 hrs by SRB assay; format: functional; settings: SK-MEL-28, 48 h
U-251 = assay: Growth inhibition of human U251 cells after 48 hrs by SRB assay; format: functional; settings: U-251, 48 h
SW-620 = assay: Growth inhibition of human SW620 cells after 48 hrs by SRB assay; format: functional; settings: SW-620, 48 h
NCI/ADR-RES = assay: Growth inhibition of human NCI/ADR-RES cells after 48 hrs by SRB assay; format: functional
SNB-75 = assay: Growth inhibition of human SNB75 cells after 48 hrs by SRB assay; format: functional; settings: SNB-75, 48 h
MDA-MB-231 = assay: Growth inhibition of human MDA-MB-231 cells after 48 hrs by SRB assay; format: functional; settings: MDA-MB-231, 48 h
BT-549 = assay: Growth inhibition of human BT549 cells after 48 hrs by SRB assay; format: functional; settings: BT-549, 48 h
KM12 = assay: Growth inhibition of human KM12 cells after 48 hrs by SRB assay; format: functional; settings: KM12, 48 h
SF-539 = assay: Growth inhibition of human SF539 cells after 48 hrs by SRB assay; format: functional; settings: SF-539, 48 h
UO-31 = assay: Growth inhibition of human UO31 cells after 48 hrs by SRB assay; format: functional; settings: UO-31, 48 h
SN12C = assay: Growth inhibition of human SN12C cells after 48 hrs by SRB assay; format: functional
NCI-H23 = assay: Growth inhibition of human NCI-H23 cells after 48 hrs by SRB assay; format: functional; settings: NCI-H23, 48 h
T47D = assay: Growth inhibition of human T47D cells after 48 hrs by SRB assay; format: functional
NCI-H226 = assay: Growth inhibition of human NCI-H226 cells after 48 hrs by SRB assay; format: functional; settings: NCI-H226, 48 h
OVCAR-8 = assay: Growth inhibition of human OVCAR8 cells after 48 hrs by SRB assay; format: functional; settings: OVCAR-8, 48 h
SF-295 = assay: Growth inhibition of human SF295 cells after 48 hrs by SRB assay; format: functional; settings: SF-295, 48 h
786-0 = assay: Growth inhibition of human 786-0 cells after 48 hrs by SRB assay; format: functional; settings: 786-0, 48 h

COc1ccccc1Cn1cc(Sc2ccccc2OC)c2c(C)nc(N)nc21
IC50 [1]: 9000 nM
LED (JC): inactive

COc1ccc(Cn2cc(CCc3cc(OC)c(OC)c(OC)c3)c3c(C)nc(N)nc32)cc1
GI50 (RXF 393): 44.1 nM
GI50 (HCT-116): 265 nM
GI50 (HL-60): 220 nM
GI50 (SR): 120 nM
GI50 (NCI-H522): 31.6 nM
GI50 (NCI-H322M): 712 nM
GI50 (OVCAR-5): 596 nM
GI50 (MDA-MB-468): 52.4 nM
GI50 (IGROV-1): 154 nM
GI50 (HOP-62): 362 nM
GI50 [2]: 348 nM
GI50 (OVCAR-3): 164 nM
GI50 (SK-OV-3): 251 nM
GI50 (DU-145): 337 nM
IC50 [1]: 600 nM
GI50 (A498): 115 nM
GI50 (SK-MEL-2): 446 nM
GI50 (A549): 329 nM
GI50 [3]: 191 nM
GI50 (OVCAR-4): 338 nM
GI50 (M14): 204 nM
GI50 (HT-29): 247 nM
GI50 (SNB-19): 234 nM
GI50 (ACHN): 216 nM
GI50 (SF-268): 379 nM
GI50 (HOP-92): > 1000 nM
GI50 (COLO 205): 204 nM
GI50 (CAKI-1): 206 nM
GI50 (UACC-62): 61.5 nM
GI50 (NCI-H460): 251 nM
GI50 (MCF7): 46.4 nM
Ratio IC50 [4]: 4
GI50 (UACC-257): > 1000 nM
GI50 (RPMI-8226): 713 nM
GI50 (Malme-3M): 284 nM
GI50 (K562): 116 nM
GI50 (MDA-MB-435): 32.1 nM
GI50 (PC-3): 301 nM
GI50 (LOX IMVI): 364 nM
GI50 [5]: 139 nM
GI50 (TK-10): 686 nM
GI50 (SK-MEL-5): 110 nM
GI50 (CCRF-CEM): > 1000 nM
GI50 (HCT-15): 242 nM
GI50 (SK-MEL-28): 417 nM
GI50 (U-251): 311 nM
GI50 (SW-620): 208 nM
GI50 (NCI/ADR-RES): 202 nM
GI50 (SNB-75): 172 nM
GI50 (MDA-MB-231): 361 nM
GI50 (BT-549): 440 nM
GI50 (KM12): 264 nM
GI50 (SF-539): 96.4 nM
LED (JC): 0.2 µM
GI50 (UO-31): 397 nM
GI50 (SN12C): 499 nM
GI50 (NCI-H23): 428 nM
GI50 (T47D): 443 nM
GI50 (NCI-H226): 927 nM
GI50 (OVCAR-8): 334 nM
GI50 (SF-295): 83.9 nM
GI50 (786-0): 575 nM

COc1ccc(Cn2cc(CCc3cc(OC)c(OC)c(OC)c3)c3c(C)nc(N)nc32)cc1OC
IC50 [1]: 1500 nM
LED (JC): 1.2 µM

COc1ccccc1Sc1cn(Cc2cc(OC)c(OC)c(OC)c2)c2nc(N)nc(C)c12
IC50 [1]: 3000 nM
LED (JC): inactive

COc1cc(Cn2cc(Sc3cc(OC)c(OC)c(OC)c3)c3c(C)nc(N)nc32)cc(OC)c1OC
IC50 [1]: > 100000 nM
LED (JC): inactive

COc1ccc(Cn2cc(Sc3ccccc3OC)c3c(C)nc(N)nc32)cc1
IC50 [1]: 2500 nM
LED (JC): inactive

COc1ccccc1Sc1cn(Cc2ccccc2)c2nc(N)nc(C)c12
IC50 [1]: 11000 nM
LED (JC): 1.5 µM

CC(=O)O[C@H]1C(=O)[C@@]2(C)[C@H]([C@H](OC(=O)c3ccccc3)[C@]3(O)C[C@H](OC(=O)[C@H](O)[C@@H](NC(=O)c4ccccc4)c4ccccc4)C(C)=C1C3(C)C)[C@]1(OC(C)=O)CO[C@@H]1C[C@@H]2O [PACLITAXEL]
IC50 [1]: 150 nM
